According to ChEMBL document CHEMBL1811881, “Development of 3-substituted-androsterone derivatives as potent inhibitors of 17β-hydroxysteroid dehydrogenase type 3” (Bioorg Med Chem, 2011):

Tests used:
Format in all cases: cell-based
[1] = biological target: T1, 17-beta-hydroxysteroid dehydrogenase type 3 (Homo sapiens) (UniProt P37058); assay: Inhibition of 17Beta-HSD3 expressed in homogenized HEK293 cells assessed as transformation of [14C]-4-androstene-3,17-dione into [14C]-testosterone in presence of NADPH at 0.01 uM
T1 sequence (whole entry): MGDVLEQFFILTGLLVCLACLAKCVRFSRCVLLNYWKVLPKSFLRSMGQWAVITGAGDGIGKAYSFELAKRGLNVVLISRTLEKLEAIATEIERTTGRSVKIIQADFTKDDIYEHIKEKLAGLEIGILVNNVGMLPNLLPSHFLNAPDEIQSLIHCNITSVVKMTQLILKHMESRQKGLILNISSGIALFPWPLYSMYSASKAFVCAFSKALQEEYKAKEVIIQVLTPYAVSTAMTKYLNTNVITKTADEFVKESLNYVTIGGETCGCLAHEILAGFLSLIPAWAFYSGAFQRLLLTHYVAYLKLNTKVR
In short: (§1)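 HEK-293 cells overexpressing 17β-HSD3 were briefly homogenized. The enzyme assay measured conversion of 50 nM [4-14C]-4-androstene-3,17-dione to [14C]-testosterone with NADPH in excess (5 mM). Inhibitor was dissolved in ethanol, and the ethanol-only control was used to derive % inhibition at each concentration. Error 10%.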

[2] = biological target: T1, 17-beta-hydroxysteroid dehydrogenase type 3 (Homo sapiens); assay: Inhibition of 17Beta-HSD3 expressed in homogenized HEK293 cells assessed as transformation of [14C]-4-androstene-3,17-dione into [14C]-testosterone in presence of NADPH at 0.1 uM; in short: as §1
[3] = biological target: T1, 17-beta-hydroxysteroid dehydrogenase type 3 (Homo sapiens); assay: Inhibition of 17Beta-HSD3 expressed in intact HEK293 cells assessed as transformation of [14C]-4-androstene-3,17-dione into [14C]-testosterone in presence of NADPH at 0.1 uM after 1 hr incubation
In short: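 HEK-293 cells were grown in MEM with 10% FBS at 37 °C under 5% CO2, seeded at 200,000 cells/well, and transfected with 2 µg/well of a 17β-HSD3 expression plasmid. Intact cells then got 50 nM [4-14C]-4-androstene-3,17-dione plus inhibitor in ethanol (0.5% v/v) for 1 h. Radiolabelled steroids were extracted from the medium and quantified. Triplicate; % transformation was used to derive IC50.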

[4] = biological target: T1, 17-beta-hydroxysteroid dehydrogenase type 3 (Homo sapiens); assay: Inhibition of 17Beta-HSD3 expressed in homogenized HEK293 cells assessed as transformation of [14C]-4-androstene-3,17-dione into [14C]-testosterone in presence of NADPH at 1 uM; in short: as §1

| SMILES | inhibition [1] [%] | inhibition [2] [%] | inhibition [3] [%] | inhibition [4] [%] |
| --- | --- | --- | --- | --- |
| C[C@@H]1CN(C(=O)C2CCCCC2)[C@@H](C)CN1C[C@@]1(O)CC[C@@]2(C)[C@@H](CC[C@@H]3[C@@H]2CC[C@]2(C)C(=O)CC[C@@H]32)C1 | 24 | 90 | 77 |  |
| COc1cccc(CN2C[C@@H](C)N(C[C@@]3(O)CC[C@@]4(C)[C@@H](CC[C@@H]5[C@@H]4CC[C@]4(C)C(=O)CC[C@@H]54)C3)C[C@@H]2C)c1 | 19 | 87 | 50 |  |
| C[C@]12CC[C@@]3(C[C@@H]1CC[C@@H]1[C@@H]2CC[C@]2(C)C(=O)CC[C@@H]12)CN(Cc1ccc(C(F)(F)F)nc1)C(=O)O3 | 3 | 65 | 36 |  |
| Cc1ccc(CN2C[C@]3(CC[C@@]4(C)[C@@H](CC[C@@H]5[C@@H]4CC[C@]4(C)C(=O)CC[C@@H]54)C3)OC2=O)cc1 | 17 | 81 | 38 | 93 |
| C[C@]12CC[C@@]3(C[C@@H]1CC[C@@H]1[C@@H]2CC[C@]2(C)C(=O)CC[C@@H]12)CN(Cc1cccc(C(F)(F)F)c1)C(=O)O3 | 16 | 80 | 36 |  |
| C[C@]12CC[C@@]3(C[C@@H]1CC[C@@H]1[C@@H]2CC[C@]2(C)C(=O)CC[C@@H]12)CN(CCC(CN1CCOCC1)OC(=O)CCC1CCCC1)C(=O)O3 (some centres undefined) | 2 | 79 | 49 | 94 |
| CCCN(CCC)CCN1C[C@]2(CC[C@@]3(C)[C@@H](CC[C@@H]4[C@@H]3CC[C@]3(C)C(=O)CC[C@@H]43)C2)OC1=O | 0 | 10 | 8 | 62 |
| C[C@@H]1CN(Cc2ccccc2C(F)(F)F)[C@@H](C)CN1C[C@@]1(O)CC[C@@]2(C)[C@@H](CC[C@@H]3[C@@H]2CC[C@]2(C)C(=O)CC[C@@H]32)C1 | 22 | 85 | 36 |  |
| Cc1cccc(S(=O)(=O)CCN2C[C@]3(CC[C@@]4(C)[C@@H](CC[C@@H]5[C@@H]4CC[C@]4(C)C(=O)CC[C@@H]54)C3)OC2=O)c1 | 0 | 52 | 5 | 93 |
| C[C@]12CC[C@@]3(C[C@@H]1CC[C@@H]1[C@@H]2CC[C@]2(C)C(=O)CC[C@@H]12)CN(Cc1cc(C(F)(F)F)cc(C(F)(F)F)c1)C(=O)O3 | 12 | 66 | 35 |  |
| C[C@]12CC[C@@]3(C[C@@H]1CC[C@@H]1[C@@H]2CC[C@]2(C)C(=O)CC[C@@H]12)CN(Cc1ccc(C(F)(F)F)cc1)C(=O)O3 | 25 | 80 | 43 |  |
| C[C@]12CC[C@@]3(C[C@@H]1CC[C@@H]1[C@@H]2CC[C@]2(C)C(=O)CC[C@@H]12)CN(CCBr)C(=O)O3 | 17 | 69 | 31 | 93 |
| C[C@]12CC[C@](O)(CN3CCN(S(=O)(=O)c4ccc(C(F)(F)F)cc4)CC3)C[C@@H]1CC[C@@H]1[C@@H]2CC[C@]2(C)C(=O)CC[C@@H]12 | 21 | 78 | 34 |  |
| C[C@]12CC[C@@]3(C[C@@H]1CC[C@@H]1[C@@H]2CC[C@]2(C)C(=O)CC[C@@H]12)CN(Cc1ccccc1C(F)(F)F)C(=O)O3 | 17 | 81 | 35 |  |
| C[C@]12CC[C@](O)(CN3CCN(Cc4cccc(C(F)(F)F)c4)CC3)C[C@@H]1CC[C@@H]1[C@@H]2CC[C@]2(C)C(=O)CC[C@@H]12 | 51 | 88 | 52 |  |
| C[C@@H]1CN(C(=O)c2ccccc2)[C@@H](C)CN1C[C@@]1(O)CC[C@@]2(C)[C@@H](CC[C@@H]3[C@@H]2CC[C@]2(C)C(=O)CC[C@@H]32)C1 | 24 | 87 | 78 |  |
| C[C@]12CC[C@](O)(CN3CCN(Cc4ccc(C(F)(F)F)cc4)CC3)C[C@@H]1CC[C@@H]1[C@@H]2CC[C@]2(C)C(=O)CC[C@@H]12 | 14 | 81 | 33 |  |
| C[C@@H]1CN(C(=O)c2cccc(C(F)(F)F)c2)[C@@H](C)CN1C[C@@]1(O)CC[C@@]2(C)[C@@H](CC[C@@H]3[C@@H]2CC[C@]2(C)C(=O)CC[C@@H]32)C1 | 28 | 89 | 70 |  |

| SMILES | inhibition [1] [%] | inhibition [2] [%] | inhibition [3] [%] | inhibition [4] [%] |
| --- | --- | --- | --- | --- |
| Cc1ccc(CN2C[C@]3(CC[C@@]4(C)[C@@H](CC[C@@H]5[C@@H]4CC[C@]4(C)C(=O)C(C)(C)C[C@@H]54)C3)OC2=O)cc1 | 2 | 22 | 18 | 74 |
| C[C@]12CC[C@](O)(CN3CCN(Cc4cc(C(F)(F)F)ccc4C(F)(F)F)CC3)C[C@@H]1CC[C@@H]1[C@@H]2CC[C@]2(C)C(=O)CC[C@@H]12 | 18 | 85 | 12 |  |
| C[C@]12CC[C@](O)(CN3CCN(C(=O)c4cccc(C(F)(F)F)c4)CC3)C[C@@H]1CC[C@@H]1[C@@H]2CC[C@]2(C)C(=O)CC[C@@H]12 | 10 | 92 | 91 |  |
| C[C@@H]1CN(C(=O)c2ccc(C(F)(F)F)cc2)[C@@H](C)CN1C[C@@]1(O)CC[C@@]2(C)[C@@H](CC[C@@H]3[C@@H]2CC[C@]2(C)C(=O)CC[C@@H]32)C1 | 17 | 91 | 61 |  |
| C[C@]12CC[C@](O)(CN3CCN(Cc4ccc(C(F)(F)F)cc4C(F)(F)F)CC3)C[C@@H]1CC[C@@H]1[C@@H]2CC[C@]2(C)C(=O)CC[C@@H]12 | 22 | 75 | 16 |  |
| C[C@@H]1CN(Cc2ccc(C(F)(F)F)cc2C(F)(F)F)[C@@H](C)CN1C[C@@]1(O)CC[C@@]2(C)[C@@H](CC[C@@H]3[C@@H]2CC[C@]2(C)C(=O)CC[C@@H]32)C1 | 15 | 71 | 21 |  |
| C[C@]12CC[C@](O)(CN3CCN(S(=O)(=O)c4ccccc4C(F)(F)F)CC3)C[C@@H]1CC[C@@H]1[C@@H]2CC[C@]2(C)C(=O)CC[C@@H]12 | 45 | 92 | 63 |  |
| C[C@]12CC[C@](O)(CN3CCN(Cc4ccccc4C(F)(F)F)CC3)C[C@@H]1CC[C@@H]1[C@@H]2CC[C@]2(C)C(=O)CC[C@@H]12 | 18 | 86 | 20 |  |
| C[C@]12CC[C@](O)(CN3CCN(Cc4cc(C(F)(F)F)cc(C(F)(F)F)c4)CC3)C[C@@H]1CC[C@@H]1[C@@H]2CC[C@]2(C)C(=O)CC[C@@H]12 | 25 | 83 | 25 |  |
| C[C@@H]1CN(Cc2cc(C(F)(F)F)ccc2C(F)(F)F)[C@@H](C)CN1C[C@@]1(O)CC[C@@]2(C)[C@@H](CC[C@@H]3[C@@H]2CC[C@]2(C)C(=O)CC[C@@H]32)C1 | 16 | 71 | 23 |  |
| C[C@@H]1CN(S(=O)(=O)c2ccc(C(F)(F)F)cc2)[C@@H](C)CN1C[C@@]1(O)CC[C@@]2(C)[C@@H](CC[C@@H]3[C@@H]2CC[C@]2(C)C(=O)CC[C@@H]32)C1 | 79 | 92 | 47 |  |
| C[C@@H]1CN(S(=O)(=O)c2cccc(C(F)(F)F)c2)[C@@H](C)CN1C[C@@]1(O)CC[C@@]2(C)[C@@H](CC[C@@H]3[C@@H]2CC[C@]2(C)C(=O)CC[C@@H]32)C1 | 32 | 91 | 77 |  |
| C[C@@H]1CN(Cc2ccc(C(F)(F)F)cc2)[C@@H](C)CN1C[C@@]1(O)CC[C@@]2(C)[C@@H](CC[C@@H]3[C@@H]2CC[C@]2(C)C(=O)CC[C@@H]32)C1 | 14 | 87 | 36 |  |
| C[C@@H]1CN(Cc2cc(C(F)(F)F)cc(C(F)(F)F)c2)[C@@H](C)CN1C[C@@]1(O)CC[C@@]2(C)[C@@H](CC[C@@H]3[C@@H]2CC[C@]2(C)C(=O)CC[C@@H]32)C1 | 25 | 74 | 16 |  |
| COc1cccc(CN2CCN(C[C@@]3(O)CC[C@@]4(C)[C@@H](CC[C@@H]5[C@@H]4CC[C@]4(C)C(=O)CC[C@@H]54)C3)CC2)c1 | 21 | 83 | 47 |  |
| C[C@]12CC[C@](O)(CN3CCN(C(=O)c4ccccc4C(F)(F)F)CC3)C[C@@H]1CC[C@@H]1[C@@H]2CC[C@]2(C)C(=O)CC[C@@H]12 | 31 | 86 | 62 |  |
| C[C@]12CC[C@](O)(CN3CCN(C(=O)c4ccc(C(F)(F)F)cc4)CC3)C[C@@H]1CC[C@@H]1[C@@H]2CC[C@]2(C)C(=O)CC[C@@H]12 | 22 | 84 | 56 |  |
| C[C@]12CC[C@](O)(CN3CCN(C(=O)c4ccccc4)CC3)C[C@@H]1CC[C@@H]1[C@@H]2CC[C@]2(C)C(=O)CC[C@@H]12 | 17 | 76 | 50 |  |
